Measured values from ChEMBL document CHEMBL1155459, “On-bead screening of a combinatorial fumaric acid derived peptide library yields antiplasmodial cysteine protease inhibitors with unusual peptide sequences” (J Med Chem, 2009).
Peptide text beside a SMILES is read from it.

Tests used:
[1] = Inhibition of Plasmodium falciparum falcipain-2 after 12 hrs by fluorescence spectroscopy-based on-bead assay; parameters: concentration or dose not given beside the values; conditions: concentration not given here
In short: (§1)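 Library members on resin (PEGA, theoretical loading 0.40 mmol/g; added as DMSO suspension, 0.64 mM final inhibitor) preincubated with enzyme 12 h, then Cbz-Phe-Arg-AMC 40 μM added; AMC release followed by fluorescence (ex 380/em 460 nm). Kinetics compared with inhibitor-free amino-PEGA resin.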

[2] = target: Rhodesain (Trypanosoma brucei rhodesiense) (UniProt Q95PM0); assay: Inhibition of Trypanosoma brucei rhodesiense rhodesain after 12 hrs by fluorescence spectroscopy-based on-bead assay; parameters: concentration or dose not given beside the values; conditions: concentration not given here; in short: as §1
Rhodesain (Trypanosoma brucei rhodesiense), sequence (Q95PM0 1-450): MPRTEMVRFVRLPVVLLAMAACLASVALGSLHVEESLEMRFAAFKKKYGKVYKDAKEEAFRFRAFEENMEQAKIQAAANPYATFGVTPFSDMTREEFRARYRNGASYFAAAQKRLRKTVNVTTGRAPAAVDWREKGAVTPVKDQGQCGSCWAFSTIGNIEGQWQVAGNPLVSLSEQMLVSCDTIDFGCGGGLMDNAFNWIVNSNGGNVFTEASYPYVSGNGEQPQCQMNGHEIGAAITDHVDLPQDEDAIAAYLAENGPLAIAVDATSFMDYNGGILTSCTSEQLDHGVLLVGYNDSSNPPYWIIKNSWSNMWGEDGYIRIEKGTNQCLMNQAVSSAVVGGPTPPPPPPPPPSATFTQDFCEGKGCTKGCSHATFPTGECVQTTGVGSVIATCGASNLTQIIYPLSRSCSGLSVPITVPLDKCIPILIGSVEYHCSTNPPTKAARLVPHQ

SMILES	inhibition [1]	inhibition [2]
CC(C)[C@H](NC(=O)[C@H](C)NC(=O)[C@H](Cc1ccccc1)NC(=O)[C@H](C)NC(=O)/C=C/C(=O)N[C@@H](C)C(=O)NCC(=O)N[C@@H](Cc1ccccc1)C(=O)O)C(N)=O (HELM PEPTIDE1{[C[C@H](NC(=O)/C=C/C(=O)[*:2])C(=O)NCC(=O)N[C@@H](Cc1ccccc1)C(=O)O].A.F.A.V.[am]}$$$$V2.0)	51%	18%
CC(C)C[C@H](NC(=O)[C@H](Cc1ccccc1)NC(=O)[C@H](C)NC(=O)/C=C/C(=O)N[C@@H](C)C(=O)NCC(=O)N[C@@H](Cc1ccccc1)C(=O)O)C(=O)N[C@H](C(N)=O)C(C)C (HELM PEPTIDE1{[C[C@H](NC(=O)/C=C/C(=O)[*:2])C(=O)NCC(=O)N[C@@H](Cc1ccccc1)C(=O)O].A.F.L.V.[am]}$$$$V2.0)	57%	66%
CC[C@H](C)[C@H](NC(=O)[C@H](C)NC(=O)/C=C/C(=O)NCC(=O)NCC(=O)N[C@@H](Cc1ccccc1)C(=O)O)C(=O)N[C@@H](CC(C)C)C(=O)N[C@H](C(N)=O)C(C)C (HELM PEPTIDE1{[O=C(/C=C/C(=O)[*:2])NCC(=O)NCC(=O)N[C@@H](Cc1ccccc1)C(=O)O].A.I.L.V.[am]}$$$$V2.0)	61%	58%
CC(C)[C@H](NC(=O)[C@@H](NC(=O)[C@@H](NC(=O)[C@H](C)NC(=O)/C=C/C(=O)N[C@@H](C)C(=O)NCC(=O)N[C@@H](Cc1ccccc1)C(=O)O)c1ccccc1)C(C)C)C(N)=O (HELM PEPTIDE1{[C[C@H](NC(=O)/C=C/C(=O)[*:2])C(=O)NCC(=O)N[C@@H](Cc1ccccc1)C(=O)O].A.[Phg].V.V.[am]}$$$$V2.0)	38%	50%
CC(C)[C@H](NC(=O)[C@H](C)NC(=O)[C@@H](NC(=O)[C@H](CCC(N)=O)NC(=O)/C=C/C(=O)NCC(=O)NCC(=O)N[C@@H](Cc1ccccc1)C(=O)O)c1ccccc1)C(N)=O (HELM PEPTIDE1{[O=C(/C=C/C(=O)[*:2])NCC(=O)NCC(=O)N[C@@H](Cc1ccccc1)C(=O)O].Q.[Phg].A.V.[am]}$$$$V2.0)	34%	17%
CC(=O)NC[C@H](NC(=O)/C=C/C(=O)N[C@@H](C)C(=O)NCC(=O)N[C@@H](Cc1ccccc1)C(=O)O)C(=O)N[C@H](C(=O)N[C@@H](CC(C)C)C(=O)N[C@H](C(N)=O)C(C)C)c1ccccc1 (HELM PEPTIDE1{[C[C@H](NC(=O)/C=C/C(=O)[*:2])C(=O)NCC(=O)N[C@@H](Cc1ccccc1)C(=O)O].[O=C([C@H](CN[*:3])N[*:1])[*:2]].[Phg].L.V.[am]}|PEPTIDE2{[ac]}$PEPTIDE1,PEPTIDE2,2:R3-1:R2$$$V2.0)	52%	56%
CC[C@H](C)[C@H](NC(=O)[C@H](CCC(N)=O)NC(=O)/C=C/C(=O)N[C@@H](C)C(=O)NCC(=O)N[C@@H](Cc1ccccc1)C(=O)O)C(=O)N[C@H](C(=O)N[C@H](C(N)=O)C(C)C)C(C)C (HELM PEPTIDE1{[C[C@H](NC(=O)/C=C/C(=O)[*:2])C(=O)NCC(=O)N[C@@H](Cc1ccccc1)C(=O)O].Q.I.V.V.[am]}$$$$V2.0)	54%	38%
CC[C@H](C)[C@H](NC(=O)[C@H](C)NC(=O)/C=C/C(=O)N[C@@H](C)C(=O)NCC(=O)N[C@@H](Cc1ccccc1)C(=O)O)C(=O)N[C@@H](CC(C)C)C(=O)N[C@H](C(N)=O)C(C)C (HELM PEPTIDE1{[C[C@H](NC(=O)/C=C/C(=O)[*:2])C(=O)NCC(=O)N[C@@H](Cc1ccccc1)C(=O)O].A.I.L.V.[am]}$$$$V2.0)	54%	49%
CC(C)C[C@H](NC(=O)[C@H](C)NC(=O)/C=C/C(=O)NCC(=O)NCC(=O)N[C@@H](Cc1ccccc1)C(=O)O)C(=O)N[C@H](C(=O)N[C@H](C(N)=O)C(C)C)C(C)C (HELM PEPTIDE1{[O=C(/C=C/C(=O)[*:2])NCC(=O)NCC(=O)N[C@@H](Cc1ccccc1)C(=O)O].A.L.V.V.[am]}$$$$V2.0)	29%	55%
CC(C)C[C@H](NC(=O)[C@H](Cc1ccccc1)NC(=O)[C@H](CCC(N)=O)NC(=O)/C=C/C(=O)N[C@@H](C)C(=O)NCC(=O)N[C@@H](Cc1ccccc1)C(=O)O)C(=O)N[C@H](C(N)=O)C(C)C (HELM PEPTIDE1{[C[C@H](NC(=O)/C=C/C(=O)[*:2])C(=O)NCC(=O)N[C@@H](Cc1ccccc1)C(=O)O].Q.F.L.V.[am]}$$$$V2.0)	49%	60%
CC(C)[C@H](NC(=O)[C@H](C)NC(=O)[C@@H](NC(=O)[C@H](C)NC(=O)/C=C/C(=O)N[C@@H](C)C(=O)NCC(=O)N[C@@H](Cc1ccccc1)C(=O)O)C1CCCCC1)C(N)=O (HELM PEPTIDE1{[C[C@H](NC(=O)/C=C/C(=O)[*:2])C(=O)NCC(=O)N[C@@H](Cc1ccccc1)C(=O)O].A.[O=C([C@@H](N[*:1])C1CCCCC1)[*:2]].A.V.[am]}$$$$V2.0)	38%	26%
CC(C)[C@H](NC(=O)[C@@H](NC(=O)[C@@H](NC(=O)[C@H](Cc1ccccc1)NC(=O)/C=C/C(=O)NCC(=O)NCC(=O)N[C@@H](Cc1ccccc1)C(=O)O)C1CCCCC1)C(C)C)C(N)=O (HELM PEPTIDE1{[O=C(/C=C/C(=O)[*:2])NCC(=O)NCC(=O)N[C@@H](Cc1ccccc1)C(=O)O].F.[O=C([C@@H](N[*:1])C1CCCCC1)[*:2]].V.V.[am]}$$$$V2.0)	48%	49%
CC(=O)NC[C@H](NC(=O)/C=C/C(=O)N[C@@H](C)C(=O)NCC(=O)N[C@@H](Cc1ccccc1)C(=O)O)C(=O)N[C@@H](CC(C)C)C(=O)N[C@@H](C)C(=O)N[C@H](C(N)=O)C(C)C (HELM PEPTIDE1{[C[C@H](NC(=O)/C=C/C(=O)[*:2])C(=O)NCC(=O)N[C@@H](Cc1ccccc1)C(=O)O].[O=C([C@H](CN[*:3])N[*:1])[*:2]].L.A.V.[am]}|PEPTIDE2{[ac]}$PEPTIDE1,PEPTIDE2,2:R3-1:R2$$$V2.0)	28%	19%
CC(C)C[C@H](NC(=O)[C@@H](NC(=O)[C@H](C)NC(=O)/C=C/C(=O)NCC(=O)NCC(=O)N[C@@H](Cc1ccccc1)C(=O)O)c1ccccc1)C(=O)N[C@H](C(N)=O)C(C)C (HELM PEPTIDE1{[O=C(/C=C/C(=O)[*:2])NCC(=O)NCC(=O)N[C@@H](Cc1ccccc1)C(=O)O].A.[Phg].L.V.[am]}$$$$V2.0)	53%	54%
CC(C)[C@H](NC(=O)[C@@H](NC(=O)[C@@H](NC(=O)[C@H](CCC(N)=O)NC(=O)/C=C/C(=O)N[C@@H](C)C(=O)NCC(=O)N[C@@H](Cc1ccccc1)C(=O)O)C1CCCCC1)C(C)C)C(N)=O (HELM PEPTIDE1{[C[C@H](NC(=O)/C=C/C(=O)[*:2])C(=O)NCC(=O)N[C@@H](Cc1ccccc1)C(=O)O].Q.[O=C([C@@H](N[*:1])C1CCCCC1)[*:2]].V.V.[am]}$$$$V2.0)	47%	43%
CC[C@H](C)[C@H](NC(=O)[C@H](Cc1ccccc1)NC(=O)/C=C/C(=O)N[C@@H](C)C(=O)NCC(=O)N[C@@H](Cc1ccccc1)C(=O)O)C(=O)N[C@@H](C)C(=O)N[C@H](C(N)=O)C(C)C (HELM PEPTIDE1{[C[C@H](NC(=O)/C=C/C(=O)[*:2])C(=O)NCC(=O)N[C@@H](Cc1ccccc1)C(=O)O].F.I.A.V.[am]}$$$$V2.0)	29%	40%
CC(C)C[C@H](NC(=O)[C@@H](NC(=O)[C@H](Cc1ccccc1)NC(=O)/C=C/C(=O)NCC(=O)NCC(=O)N[C@@H](Cc1ccccc1)C(=O)O)C1CCCCC1)C(=O)N[C@H](C(N)=O)C(C)C (HELM PEPTIDE1{[O=C(/C=C/C(=O)[*:2])NCC(=O)NCC(=O)N[C@@H](Cc1ccccc1)C(=O)O].F.[O=C([C@@H](N[*:1])C1CCCCC1)[*:2]].L.V.[am]}$$$$V2.0)	40%	57%
CC(C)C[C@H](NC(=O)[C@@H](NC(=O)[C@H](CCC(N)=O)NC(=O)/C=C/C(=O)NCC(=O)NCC(=O)N[C@@H](Cc1ccccc1)C(=O)O)C1CCCCC1)C(=O)N[C@H](C(N)=O)C(C)C (HELM PEPTIDE1{[O=C(/C=C/C(=O)[*:2])NCC(=O)NCC(=O)N[C@@H](Cc1ccccc1)C(=O)O].Q.[O=C([C@@H](N[*:1])C1CCCCC1)[*:2]].L.V.[am]}$$$$V2.0)	45%	71%
CC(C)[C@H](NC(=O)[C@@H](NC(=O)[C@H](Cc1ccccc1)NC(=O)[C@H](CCC(N)=O)NC(=O)/C=C/C(=O)N[C@@H](C)C(=O)NCC(=O)N[C@@H](Cc1ccccc1)C(=O)O)C(C)C)C(N)=O (HELM PEPTIDE1{[C[C@H](NC(=O)/C=C/C(=O)[*:2])C(=O)NCC(=O)N[C@@H](Cc1ccccc1)C(=O)O].Q.F.V.V.[am]}$$$$V2.0)	58%	45%
CC(C)C[C@H](NC(=O)[C@@H](NC(=O)[C@H](CC(N)=O)NC(=O)/C=C/C(=O)N[C@@H](C)C(=O)NCC(=O)N[C@@H](Cc1ccccc1)C(=O)O)c1ccccc1)C(=O)N[C@H](C(N)=O)C(C)C (HELM PEPTIDE1{[C[C@H](NC(=O)/C=C/C(=O)[*:2])C(=O)NCC(=O)N[C@@H](Cc1ccccc1)C(=O)O].N.[Phg].L.V.[am]}$$$$V2.0)	55%	55%
CC(C)[C@H](NC(=O)[C@@H](NC(=O)[C@H](Cc1ccccc1)NC(=O)[C@H](CC(N)=O)NC(=O)/C=C/C(=O)NCC(=O)NCC(=O)N[C@@H](Cc1ccccc1)C(=O)O)C(C)C)C(N)=O (HELM PEPTIDE1{[O=C(/C=C/C(=O)[*:2])NCC(=O)NCC(=O)N[C@@H](Cc1ccccc1)C(=O)O].N.F.V.V.[am]}$$$$V2.0)	40%	28%
CC(C)C[C@H](NC(=O)[C@H](Cc1ccccc1)NC(=O)/C=C/C(=O)NCC(=O)NCC(=O)N[C@@H](Cc1ccccc1)C(=O)O)C(=O)N[C@H](C(=O)N[C@H](C(N)=O)C(C)C)C(C)C (HELM PEPTIDE1{[O=C(/C=C/C(=O)[*:2])NCC(=O)NCC(=O)N[C@@H](Cc1ccccc1)C(=O)O].F.L.V.V.[am]}$$$$V2.0)	46%	58%
CC[C@H](C)[C@H](NC(=O)[C@H](CC(N)=O)NC(=O)/C=C/C(=O)NCC(=O)NCC(=O)N[C@@H](Cc1ccccc1)C(=O)O)C(=O)N[C@@H](C)C(=O)N[C@H](C(N)=O)C(C)C (HELM PEPTIDE1{[O=C(/C=C/C(=O)[*:2])NCC(=O)NCC(=O)N[C@@H](Cc1ccccc1)C(=O)O].N.I.A.V.[am]}$$$$V2.0)	63%	55%
